In brackets after ≈: the same amount, converted by molar mass.
What was measured:
MCF7 = assay: Photocytotoxicity against human MCF7 cells preincubated for 24 hrs in dark followed by illumination at 5.5 x 10^-2 mW/cm'2 light measured after 24 hrs post illumination by MTT assay; type: functional, cell-based
HaCaT = assay: Photocytotoxicity against human HaCaT cells preincubated for 24 hrs in dark followed by illumination at 5.5 x 10^-2 mW/cm'2 light measured after 24 hrs post illumination by MTT assay; type: functional, cell-based
[1] = Induction of singlet oxygen production assessed as appearance of ergosterol acetate epidioxide at 10 uM after 10 mW/cm'2 irradiation for 30 mins by TLC; type: physicochemical; conditions: 0.5 h
[2] = Octanol-water partition coefficient, log P at 300 uM by absorption spectroscopy; type: physicochemical
How it was run: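 1-Octanol/water partitioning at 25 °C using equal volumes of water and 1-octanol. Dye solution at 300 µM was vortexed and centrifuged. Aliquots of each phase were diluted separately into MeOH, and dye concentration was read by absorption spectroscopy. log P = log([dye]octanol/[dye]water).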

[3] = Photostability assessed as residual absorbance at 2.5 mW/cm'2 irradiation for 60 mins by photobleaching test; type: physicochemical; conditions: read-out: Stability
How it was run: (§1)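 Solutions were irradiated with white light at fluence 2.5 mW/cm2. Absorbance was measured at the Soret band maximum and reported as % residual absorbance versus irradiation time.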

[4] = Photostability assessed as residual absorbance at 2.5 mW/cm'2 irradiation for 45 mins by photobleaching test; type: physicochemical; conditions: read-out: Stability; how it was run: as §1
[5] = Photostability assessed as residual absorbance at 2.5 mW/cm'2 irradiation for 15 mins by photobleaching test; type: physicochemical; conditions: read-out: Stability; how it was run: as §1
[6] = Photostability assessed as residual absorbance at 2.5 mW/cm'2 irradiation for 30 mins by photobleaching test; type: physicochemical; conditions: read-out: Stability; how it was run: as §1
[7] = Homo sapiens, MCF7, read-out: IC50
[8] = Homo sapiens, HaCaT, read-out: IC50

For `c1ccc(-c2c3nc(c(-c4ccccc4)c4[nH]c(c(-c5ccccc5)c5nc(c(-c6ccccc6)c6[nH]c2c2ccccc62)-c2ccccc2-5)c2ccccc42)-c2ccccc2-3)cc1` [Ar4TBP], the IC50 (MCF7; mcf7) was “Not Active” and the IC50 (HaCaT; hacat) was “Not Active”.

In the case of PORFIMER SODIUM, the IC50 (MCF7; mcf7) is reported as 1.224 µg/mL, the Activity [1] is reported as “Active” and the IC50 (HaCaT; hacat) is reported as 0.0787 µg/mL.

For `OC[C@H]1O[C@@H](Oc2ccc(-c3c4nc(c(-c5ccc(O[C@@H]6O[C@H](CO)[C@@H](O)[C@H](O)[C@H]6O)cc5)c5[nH]c(c(-c6ccc(O[C@@H]7O[C@H](CO)[C@@H](O)[C@H](O)[C@H]7O)cc6)c6nc(c(-c7ccc(O[C@@H]8O[C@H](CO)[C@@H](O)[C@H](O)[C@H]8O)cc7)c7[nH]c3c3ccccc73)-c3ccccc3-6)c3ccccc53)-c3ccccc3-4)cc2)[C@H](O)[C@@H](O)[C@@H]1O`, the logP at 300 µM [2] was 0.18, the remaining at 1 h [3] was 95% and the remaining at 0.75 h [4] was 98%. For the same compound, the IC50 (MCF7; [7]) was 8.41 µg/mL (≈ 5.51 µM), the remaining at 0.25 h [5] was 100% and the Activity [1] was “Active”. For the same compound, the remaining at 0.5 h [6] was 99% and the IC50 (HaCaT; [8]) was 0.971 µg/mL (≈ 0.636 µM).

In the case of `CC(=O)OC[C@H]1O[C@H](OCC(=O)NCOCCOCCNC(=O)c2ccc(-c3c4nc(c(-c5ccc(C(=O)NCCOCCOCNC(=O)CO[C@H]6O[C@H](COC(C)=O)[C@@H](OC(C)=O)[C@H](OC(C)=O)[C@H]6O)cc5)c5[nH]c(c(-c6ccc(C(=O)NCCOCCOCNC(=O)CO[C@H]7O[C@H](COC(C)=O)[C@@H](OC(C)=O)[C@H](OC(C)=O)[C@H]7O)cc6)c6nc(c(-c7ccc(C(=O)NCCOCCOCNC(=O)CO[C@H]8O[C@H](COC(C)=O)[C@@H](OC(C)=O)[C@H](OC(C)=O)[C@H]8O)cc7)c7[nH]c3c3ccccc73)-c3ccccc3-6)c3ccccc53)-c3ccccc3-4)cc2)[C@H](O)[C@@H](OC(C)=O)[C@@H]1OC(C)=O`, the Activity [1] is reported as “Active”.

With `O=C([O-])c1c(Cl)c(Cl)c(Cl)c(Cl)c1-c1c2cc(I)c(=O)c(I)c-2oc2c(I)c([O-])c(I)cc12.[K+].[K+]` the Activity [1] was “Active”.

With `CC(C)(C)OC(=O)NCCCCN(CCCCNC(=O)c1ccc(-c2c3nc(c(-c4ccc(C(=O)NCCCCN(CCCCNC(=O)OC(C)(C)C)CCCNC(=O)OC(C)(C)C)cc4)c4[nH]c(c(-c5ccc(C(=O)NCCCCN(CCCCNC(=O)OC(C)(C)C)CCCNC(=O)OC(C)(C)C)cc5)c5nc(c(-c6ccc(C(=O)NCCCCN(CCCCNC(=O)OC(C)(C)C)CCCNC(=O)OC(C)(C)C)cc6)c6[nH]c2c2ccccc62)-c2ccccc2-5)c2ccccc42)-c2ccccc2-3)cc1)CCCNC(=O)OC(C)(C)C` the Activity [1] was “Active”.

Work on `NCCCCN(CCCN)CCCCNC(=O)c1ccc(-c2c3nc(c(-c4ccc(C(=O)NCCCCN(CCCN)CCCCN)cc4)c4[nH]c(c(-c5ccc(C(=O)NCCCCN(CCCN)CCCCN)cc5)c5nc(c(-c6ccc(C(=O)NCCCCN(CCCN)CCCCN)cc6)c6[nH]c2c2ccccc62)-c2ccccc2-5)c2ccccc42)-c2ccccc2-3)cc1` yielded a logP at 300 µM [2] of -0.21, a remaining at 1 h [3] of 96% and a remaining at 0.75 h [4] of 97%. The IC50 (MCF7; [7]) was 7.28 µg/mL (≈ 4.08 µM), the remaining at 0.25 h [5] was 100% and the Activity [1] was “Active”. For the same compound, the remaining at 0.5 h [6] was 99% and the IC50 (HaCaT; [8]) was 3.42 µg/mL (≈ 1.92 µM).

Work on `NCCCNCCCCN(CCCN)CCCCNC(=O)c1ccc(-c2c3nc(c(-c4ccc(C(=O)NCCCCN(CCCN)CCCCNCCCN)cc4)c4[nH]c(c(-c5ccc(C(=O)NCCCCN(CCCN)CCCCNCCCN)cc5)c5nc(c(-c6ccc(C(=O)NCCCCN(CCCN)CCCCNCCCN)cc6)c6[nH]c2c2ccccc62)-c2ccccc2-5)c2ccccc42)-c2ccccc2-3)cc1` yielded a logP at 300 µM [2] of -0.47, a remaining at 1 h [3] of 97% and a remaining at 0.75 h [4] of 99%. For the same compound, the IC50 (MCF7; mcf7) was “Not Active”, the remaining at 0.25 h [5] was 100% and the Activity [1] was “Active”. For the same compound, the remaining at 0.5 h [6] was 100% and the IC50 (HaCaT; hacat) was “Not Active”.

With `O=C1OC2(c3ccccc31)c1cc(Br)c(O)c(Br)c1Oc1c2cc(Br)c(O)c1Br` [EOSIN] the Activity [1] was “Active”.

In the case of `NCCOCCOCCNC(=O)c1ccc(-c2c3nc(c(-c4ccc(C(=O)NCCOCCOCCN)cc4)c4[nH]c(c(-c5ccc(C(=O)NCCOCCOCCN)cc5)c5nc(c(-c6ccc(C(=O)NCCOCCOCCN)cc6)c6[nH]c2c2ccccc62)-c2ccccc2-5)c2ccccc42)-c2ccccc2-3)cc1`, the Activity [1] is reported as “Active”.

For `CC(C)(C)OC(=O)NCCOCCOCCNC(=O)c1ccc(-c2c3nc(c(-c4ccc(C(=O)NCCOCCOCCNC(=O)OC(C)(C)C)cc4)c4[nH]c(c(-c5ccc(C(=O)NCCOCCOCCNC(=O)OC(C)(C)C)cc5)c5nc(c(-c6ccc(C(=O)NCCOCCOCCNC(=O)OC(C)(C)C)cc6)c6[nH]c2c2ccccc62)-c2ccccc2-5)c2ccccc42)-c2ccccc2-3)cc1`, the Activity [1] was “Active”.

For `CC(C)(C)OC(=O)NCCCN(CCCCNC(=O)c1ccc(-c2c3nc(c(-c4ccc(C(=O)NCCCCN(CCCCN(CCCNC(=O)OC(C)(C)C)C(=O)OC(C)(C)C)CCCNC(=O)OC(C)(C)C)cc4)c4[nH]c(c(-c5ccc(C(=O)NCCCCN(CCCCN(CCCNC(=O)OC(C)(C)C)C(=O)OC(C)(C)C)CCCNC(=O)OC(C)(C)C)cc5)c5nc(c(-c6ccc(C(=O)NCCCCN(CCCCN(CCCNC(=O)OC(C)(C)C)C(=O)OC(C)(C)C)CCCNC(=O)OC(C)(C)C)cc6)c6[nH]c2c2ccccc62)-c2ccccc2-5)c2ccccc42)-c2ccccc2-3)cc1)CCCCN(CCCNC(=O)OC(C)(C)C)C(=O)OC(C)(C)C`, the Activity [1] was “Active”.
